# From ChEMBL document CHEMBL5303300, “EUbOPEN Chemogenomics Library - Multiplex” (2023)
# Values joined by “and” are separate entries in the source; they are usually repeats but may differ in a detail not shown here. Equal values may be shown once.
# System: Fibroblast
# Experiment: Multiplex assay against human fibroblast
# Type: toxicity, cell-based
# Conditions: number of replicates 2
# Procedure, shortened: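 Live cells were stained at seeding with Hoechst33342, BioTracker Green Microtubule Cytoskeleton Dye, MitoTracker Red and Annexin V Alexa Fluor 680. Following compound addition, they were imaged on a CQ1 microscope at 37°C and 5% CO2 and gated by CellPathfinder machine learning into Hoechst high-intensity objects or normal cells, with normal cells split into healthy, pyknosed or fragmented nuclei and pyknosed cells into mitotic or apoptotic. Tubulin, mitochondrial-mass and membrane-permeability phenotypes are per cents of healthy-nucleus cells.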
# [1] = 12 h, 1 µM, compound concentration 1 uM
# [2] = 12 h, 10 µM, compound concentration 10 uM
# [3] = 24 h, 1 µM, compound concentration 1 uM
# [4] = 24 h, 10 µM, compound concentration 10 uM
# [5] = 48 h, 1 µM, compound concentration 1 uM
# [6] = 48 h, 10 µM, compound concentration 10 uM
smiles,measurement,setting,value
CC(C)NC(=O)[C@H]1CCC[C@H]1Nc1nc(Nc2ccc(C(=O)N(C)C3CCN(C)CC3)cc2)ncc1Cl,Population Apoptotic (%),[1],45% and 33%
same,Population Fragmented Nuclei (%),[1],7% and 8%
same,Population Healthy Nuclei (%),[1],62% and 61%
same,Population Hoechst High Intensity Objects (%),[1],0%
same,Population Membrane Permeable-Phenotype (%),[1],8%
same,Population Mitochondria Different-Phenotype (%),[1],0% and 2%
same,Population Mitotic Cells (%),[1],54% and 66%
same,Population Normal (%),[1],100%
same,Population Pyknosed Nuclei (%),[1],30% and 29%
same,Population Tubulin-Different-Phenotype (%),[1],20% and 12%
same,Total Cell Count,[1],109 and 134
same,Population Apoptotic (%),[2],62% and 51%
same,Population Fragmented Nuclei (%),[2],19% and 12%
same,Population Healthy Nuclei (%),[2],62% and 75%
same,Population Hoechst High Intensity Objects (%),[2],0%
same,Population Membrane Permeable-Phenotype (%),[2],0% and 4%
same,Population Mitochondria Different-Phenotype (%),[2],3% and 6%
same,Population Mitotic Cells (%),[2],37% and 48%
same,Population Normal (%),[2],100%
same,Population Pyknosed Nuclei (%),[2],18% and 12%
same,Population Tubulin-Different-Phenotype (%),[2],51% and 44%
same,Total Cell Count,[2],177 and 250
same,Population Apoptotic (%),[3],48% and 58%
same,Population Fragmented Nuclei (%),[3],8% and 10%
same,Population Healthy Nuclei (%),[3],60% and 59%
same,Population Hoechst High Intensity Objects (%),[3],0%
same,Population Membrane Permeable-Phenotype (%),[3],14% and 7%
same,Population Mitochondria Different-Phenotype (%),[3],0%
same,Population Mitotic Cells (%),[3],51% and 41%
same,Population Normal (%),[3],100%
same,Population Pyknosed Nuclei (%),[3],30%
same,Population Tubulin-Different-Phenotype (%),[3],16% and 13%
same,Total Cell Count,[3],127 and 136
same,Population Apoptotic (%),[4],65% and 66%
same,Population Fragmented Nuclei (%),[4],16% and 13%
same,Population Healthy Nuclei (%),[4],64% and 71%
same,Population Hoechst High Intensity Objects (%),[4],0%
same,Population Membrane Permeable-Phenotype (%),[4],2% and 0%
same,Population Mitochondria Different-Phenotype (%),[4],9% and 6%
same,Population Mitotic Cells (%),[4],34% and 33%
same,Population Normal (%),[4],100%
same,Population Pyknosed Nuclei (%),[4],18% and 15%
same,Population Tubulin-Different-Phenotype (%),[4],40% and 28%
same,Total Cell Count,[4],171 and 258
same,Population Apoptotic (%),[5],67% and 75%
same,Population Fragmented Nuclei (%),[5],14%
same,Population Healthy Nuclei (%),[5],62% and 59%
same,Population Hoechst High Intensity Objects (%),[5],0%
same,Population Membrane Permeable-Phenotype (%),[5],8% and 4%
same,Population Mitochondria Different-Phenotype (%),[5],0% and 1%
same,Population Mitotic Cells (%),[5],32% and 24%
same,Population Normal (%),[5],100%
same,Population Pyknosed Nuclei (%),[5],22% and 26%
same,Population Tubulin-Different-Phenotype (%),[5],15% and 11%
same,Total Cell Count,[5],127 and 141
same,Population Apoptotic (%),[6],78% and 82%
same,Population Fragmented Nuclei (%),[6],17% and 12%
same,Population Healthy Nuclei (%),[6],64% and 69%
same,Population Hoechst High Intensity Objects (%),[6],0%
same,Population Membrane Permeable-Phenotype (%),[6],4% and 5%
same,Population Mitochondria Different-Phenotype (%),[6],6% and 2%
same,Population Mitotic Cells (%),[6],21% and 17%
same,Population Normal (%),[6],99% and 100%
same,Population Pyknosed Nuclei (%),[6],17% and 18%
same,Population Tubulin-Different-Phenotype (%),[6],36% and 18%
same,Total Cell Count,[6],160 and 243
CCN(CC)C/C=C/C(=O)Nc1cc2c(Nc3ccc(F)c(Cl)c3)ncnc2cc1OCC1CC1,Population Apoptotic (%),[1],48% and 35%
same,Population Fragmented Nuclei (%),[1],14% and 17%
same,Population Healthy Nuclei (%),[1],62% and 55%
same,Population Hoechst High Intensity Objects (%),[1],0%
same,Population Membrane Permeable-Phenotype (%),[1],10% and 15%
same,Population Mitochondria Different-Phenotype (%),[1],2% and 4%
same,Population Mitotic Cells (%),[1],51% and 65%
same,Population Normal (%),[1],100%
same,Population Pyknosed Nuclei (%),[1],22% and 26%
same,Population Tubulin-Different-Phenotype (%),[1],61% and 56%
same,Total Cell Count,[1],189 and 225
same,Population Apoptotic (%),[2],63% and 58%
same,Population Fragmented Nuclei (%),[2],19% and 20%
same,Population Healthy Nuclei (%),[2],47% and 51%
same,Population Hoechst High Intensity Objects (%),[2],0%
same,Population Membrane Permeable-Phenotype (%),[2],25% and 20%
same,Population Mitotic Cells (%),[2],36% and 41%
same,Population Normal (%),[2],100%
same,Population Pyknosed Nuclei (%),[2],33% and 27%
same,Population Tubulin-Different-Phenotype (%),[2],92% and 87%
same,Total Cell Count,[2],209 and 264
same,Population Apoptotic (%),[3],52% and 62%
same,Population Fragmented Nuclei (%),[3],17% and 20%
same,Population Healthy Nuclei (%),[3],60% and 64%
same,Population Hoechst High Intensity Objects (%),[3],1% and 0%
same,Population Membrane Permeable-Phenotype (%),[3],2% and 4%
same,Population Mitochondria Different-Phenotype (%),[3],7% and 12%
same,Population Mitotic Cells (%),[3],47% and 37%
same,Population Normal (%),[3],98% and 100%
same,Population Pyknosed Nuclei (%),[3],22% and 15%
same,Population Tubulin-Different-Phenotype (%),[3],75% and 62%
same,Total Cell Count,[3],192 and 231
same,Population Apoptotic (%),[4],91% and 85%
same,Population Fragmented Nuclei (%),[4],13% and 8%
same,Population Healthy Nuclei (%),[4],13% and 19%
same,Population Hoechst High Intensity Objects (%),[4],0%
same,Population Membrane Permeable-Phenotype (%),[4],14% and 16%
same,Population Mitochondria Different-Phenotype (%),[4],71% and 56%
same,Population Mitotic Cells (%),[4],8% and 14%
same,Population Normal (%),[4],99%
same,Population Pyknosed Nuclei (%),[4],72% and 71%
same,Population Tubulin-Different-Phenotype (%),[4],95% and 89%
same,Total Cell Count,[4],154 and 190
same,Population Apoptotic (%),[5],73% and 53%
same,Population Fragmented Nuclei (%),[5],28% and 25%
same,Population Healthy Nuclei (%),[5],59% and 63%
same,Population Hoechst High Intensity Objects (%),[5],0%
same,Population Membrane Permeable-Phenotype (%),[5],3% and 1%
same,Population Mitochondria Different-Phenotype (%),[5],10% and 8%
same,Population Mitotic Cells (%),[5],26% and 46%
same,Population Normal (%),[5],100% and 99%
same,Population Pyknosed Nuclei (%),[5],12% and 11%
same,Population Tubulin-Different-Phenotype (%),[5],68% and 45%
same,Total Cell Count,[5],210 and 233
same,Population Apoptotic (%),[6],92% and 94%
same,Population Fragmented Nuclei (%),[6],22% and 28%
same,Population Healthy Nuclei (%),[6],10% and 21%
same,Population Hoechst High Intensity Objects (%),[6],0%
same,Population Membrane Permeable-Phenotype (%),[6],41% and 38%
same,Population Mitochondria Different-Phenotype (%),[6],29% and 19%
same,Population Mitotic Cells (%),[6],7% and 5%
same,Population Normal (%),[6],100%
same,Population Pyknosed Nuclei (%),[6],67% and 49%
same,Population Tubulin-Different-Phenotype (%),[6],47% and 93%
same,Total Cell Count,[6],168 and 145
COC(=O)Nc1nc2c(s1)-c1c(c(-c3cccnc3)nn1-c1ccc(C3(N(C)C)CC3)cc1)CC2.Cl.Cl,Population Apoptotic (%),[1],38% and 45%
same,Population Fragmented Nuclei (%),[1],50% and 26%
same,Population Healthy Nuclei (%),[1],40% and 52%
same,Population Hoechst High Intensity Objects (%),[1],0%
same,Population Membrane Permeable-Phenotype (%),[1],5% and 6%
same,Population Mitochondria Different-Phenotype (%),[1],0%
same,Population Mitotic Cells (%),[1],61% and 54%
same,Population Normal (%),[1],99% and 100%
same,Population Pyknosed Nuclei (%),[1],9% and 21%
same,Population Tubulin-Different-Phenotype (%),[1],29% and 31%
same,Total Cell Count,[1],378 and 219
same,Population Apoptotic (%),[2],62% and 41%
same,Population Fragmented Nuclei (%),[2],31% and 34%
same,Population Healthy Nuclei (%),[2],55% and 57%
same,Population Hoechst High Intensity Objects (%),[2],0%
same,Population Membrane Permeable-Phenotype (%),[2],13% and 11%
same,Population Mitochondria Different-Phenotype (%),[2],2% and 4%
same,Population Mitotic Cells (%),[2],37% and 58%
same,Population Normal (%),[2],100% and 99%
same,Population Pyknosed Nuclei (%),[2],12% and 8%
same,Population Tubulin-Different-Phenotype (%),[2],63% and 52%
same,Total Cell Count,[2],218 and 427
same,Population Apoptotic (%),[3],60% and 87%
same,Population Fragmented Nuclei (%),[3],50% and 24%
same,Population Healthy Nuclei (%),[3],42% and 60%
same,Population Hoechst High Intensity Objects (%),[3],0%
same,Population Membrane Permeable-Phenotype (%),[3],4%
same,Population Mitochondria Different-Phenotype (%),[3],2% and 3%
same,Population Normal (%),[3],99% and 100%
same,Population Pyknosed Nuclei (%),[3],6% and 15%
same,Population Tubulin-Different-Phenotype (%),[3],20% and 31%
same,Total Cell Count,[3],350 and 202
same,Population Apoptotic (%),[4],65% and 52%
same,Population Fragmented Nuclei (%),[4],34% and 36%
same,Population Healthy Nuclei (%),[4],55% and 57%
same,Population Hoechst High Intensity Objects (%),[4],0%
same,Population Membrane Permeable-Phenotype (%),[4],11% and 5%
same,Population Mitochondria Different-Phenotype (%),[4],4% and 3%
same,Population Mitotic Cells (%),[4],34% and 48%
same,Population Normal (%),[4],100% and 99%
same,Population Pyknosed Nuclei (%),[4],10% and 5%
same,Population Tubulin-Different-Phenotype (%),[4],53% and 44%
same,Total Cell Count,[4],225 and 437
same,Population Apoptotic (%),[5],52% and 74%
same,Population Fragmented Nuclei (%),[5],51% and 29%
same,Population Healthy Nuclei (%),[5],43% and 56%
same,Population Hoechst High Intensity Objects (%),[5],0%
same,Population Membrane Permeable-Phenotype (%),[5],6% and 5%
same,Population Mitochondria Different-Phenotype (%),[5],2% and 0%
same,Population Mitotic Cells (%),[5],47% and 25%
same,Population Normal (%),[5],99% and 100%
same,Population Pyknosed Nuclei (%),[5],5% and 13%
same,Population Tubulin-Different-Phenotype (%),[5],12% and 21%
same,Total Cell Count,[5],339 and 195
same,Population Apoptotic (%),[6],57% and 73%
same,Population Fragmented Nuclei (%),[6],38% and 39%
same,Population Healthy Nuclei (%),[6],58% and 53%
same,Population Hoechst High Intensity Objects (%),[6],0%
same,Population Membrane Permeable-Phenotype (%),[6],3% and 0%
same,Population Mitochondria Different-Phenotype (%),[6],3% and 1%
same,Population Mitotic Cells (%),[6],42% and 26%
same,Population Normal (%),[6],100% and 99%
same,Population Pyknosed Nuclei (%),[6],3% and 6%
same,Population Tubulin-Different-Phenotype (%),[6],42% and 17%
same,Total Cell Count,[6],223 and 418
